Assay [1] concerns the target T1, Alpha-2A adrenergic receptor (Homo sapiens, UniProt P08913).
T1 sequence (P08913 whole entry): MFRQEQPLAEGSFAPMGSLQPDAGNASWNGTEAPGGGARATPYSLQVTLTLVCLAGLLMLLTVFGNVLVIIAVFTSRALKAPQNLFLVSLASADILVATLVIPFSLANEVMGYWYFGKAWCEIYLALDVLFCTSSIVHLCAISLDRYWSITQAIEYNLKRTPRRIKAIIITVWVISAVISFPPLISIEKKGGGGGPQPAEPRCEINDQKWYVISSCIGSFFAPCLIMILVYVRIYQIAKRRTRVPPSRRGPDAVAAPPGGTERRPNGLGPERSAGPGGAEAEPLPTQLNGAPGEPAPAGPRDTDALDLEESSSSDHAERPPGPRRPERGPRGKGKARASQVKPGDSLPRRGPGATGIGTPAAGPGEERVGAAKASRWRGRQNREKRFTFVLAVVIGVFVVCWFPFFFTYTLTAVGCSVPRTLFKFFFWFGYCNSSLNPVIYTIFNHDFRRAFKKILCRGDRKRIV
As to the kind of experiment: Displacement of [3H] RX821002 from alpha2A adrenergic receptor (unknown origin). On the technique in general: Loss of bound radioactivity is the signal in a displacement assay; it reports binding, not function.

A further assay concerns the target T2, D(4) dopamine receptor (Homo sapiens, UniProt P21917).
T2 sequence (P21917 whole entry): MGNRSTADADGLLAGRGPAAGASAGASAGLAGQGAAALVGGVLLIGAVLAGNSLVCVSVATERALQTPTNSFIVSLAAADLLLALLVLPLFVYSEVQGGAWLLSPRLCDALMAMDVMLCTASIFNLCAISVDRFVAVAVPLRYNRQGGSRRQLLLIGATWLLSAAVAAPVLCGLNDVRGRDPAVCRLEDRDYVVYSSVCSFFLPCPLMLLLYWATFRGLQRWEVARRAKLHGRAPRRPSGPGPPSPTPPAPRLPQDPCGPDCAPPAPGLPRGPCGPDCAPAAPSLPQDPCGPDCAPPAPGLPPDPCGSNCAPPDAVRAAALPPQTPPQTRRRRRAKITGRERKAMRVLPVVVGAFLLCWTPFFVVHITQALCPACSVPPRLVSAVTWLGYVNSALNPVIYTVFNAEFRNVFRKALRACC
The experiment in a line: Antagonist activity at […] D4 receptor (unknown origin) expressed in HEK293 cells co-expressing beta-arrestin2 assessed as inhibition of quinpirole-induced beta-arrestin2 recruitment preincubated for 30 mins followed by quinpirole addition and further incubated for 6 hrs by Path-Hunter assay. Format: cell-based.

The species entered for a further assay is Homo sapiens. The experiment in a line: Selectivity index, ratio of Ki for displacement of [3H] prazosin from alpha1A adrenergic receptor to Ki for displacement of [3H] Spiperone from human D4.4 receptor expressed in CHO cells. The assay is classed as cell-based.
Assay [2] has as its target T3, 5-hydroxytryptamine receptor 1A (Homo sapiens, UniProt P08908).
T3 sequence (P08908 whole entry): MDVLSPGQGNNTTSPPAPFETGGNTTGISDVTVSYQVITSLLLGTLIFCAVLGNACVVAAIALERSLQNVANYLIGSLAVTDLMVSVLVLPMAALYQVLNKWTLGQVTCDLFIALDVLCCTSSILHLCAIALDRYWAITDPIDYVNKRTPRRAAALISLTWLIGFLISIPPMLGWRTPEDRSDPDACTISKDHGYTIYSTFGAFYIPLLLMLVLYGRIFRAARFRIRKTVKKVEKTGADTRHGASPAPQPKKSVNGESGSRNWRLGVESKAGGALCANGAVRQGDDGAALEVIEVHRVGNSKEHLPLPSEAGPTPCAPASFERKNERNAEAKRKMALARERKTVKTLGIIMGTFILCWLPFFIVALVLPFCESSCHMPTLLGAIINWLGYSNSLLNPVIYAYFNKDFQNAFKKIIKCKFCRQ
The experiment in a line: Displacement of [3H] WAY100635 from 5HT1A receptor (unknown origin). Put shortly: (§1)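 Radioligand competition binding; Ki given as mean ± SD from two individual experiments, each run in triplicate.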

The target in assay [3] is T4, Muscarinic acetylcholine receptor M2 (Homo sapiens, UniProt P08172).
T4 sequence (P08172 whole entry): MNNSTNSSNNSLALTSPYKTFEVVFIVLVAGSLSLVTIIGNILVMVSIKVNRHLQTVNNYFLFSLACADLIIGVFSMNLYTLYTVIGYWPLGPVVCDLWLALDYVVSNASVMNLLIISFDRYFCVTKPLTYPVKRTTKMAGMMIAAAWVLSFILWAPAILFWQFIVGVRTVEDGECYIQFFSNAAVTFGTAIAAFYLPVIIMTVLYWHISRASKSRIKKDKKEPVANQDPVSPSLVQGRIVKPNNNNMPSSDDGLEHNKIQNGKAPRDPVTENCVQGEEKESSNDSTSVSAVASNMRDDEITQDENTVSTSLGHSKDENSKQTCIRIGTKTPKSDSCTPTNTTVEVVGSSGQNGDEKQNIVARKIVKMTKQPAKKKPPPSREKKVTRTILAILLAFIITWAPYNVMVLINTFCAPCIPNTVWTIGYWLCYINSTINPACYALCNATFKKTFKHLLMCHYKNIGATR
The experiment in a line: Displacement of [3H] NMS from muscarinic M2 receptor (unknown origin). In a few lines:
as §1

The target in the next assay is D(2) dopamine receptor (Homo sapiens, UniProt P14416). As to the kind of experiment: Displacement of [3H] Spiperone from human D2L receptor expressed in CHO cells by competitive radioligand binding assay. Format: cell-based.
D(2) dopamine receptor, sequence (P14416 whole entry): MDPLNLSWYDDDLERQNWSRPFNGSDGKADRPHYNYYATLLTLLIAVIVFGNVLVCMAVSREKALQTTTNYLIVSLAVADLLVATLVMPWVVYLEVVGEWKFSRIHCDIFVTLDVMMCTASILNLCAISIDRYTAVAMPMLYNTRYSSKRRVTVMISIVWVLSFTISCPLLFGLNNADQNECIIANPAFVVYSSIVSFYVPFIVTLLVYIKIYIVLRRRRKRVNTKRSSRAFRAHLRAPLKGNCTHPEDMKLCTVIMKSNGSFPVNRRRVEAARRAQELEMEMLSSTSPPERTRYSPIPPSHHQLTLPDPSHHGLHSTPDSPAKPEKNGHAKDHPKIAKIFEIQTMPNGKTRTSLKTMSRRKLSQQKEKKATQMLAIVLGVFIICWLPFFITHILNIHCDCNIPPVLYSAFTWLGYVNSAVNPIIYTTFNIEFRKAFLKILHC

Structures are written as SMILES.

One may read the Ki as a measure of affinity in units of concentration, obtained from inhibition or displacement. Broadly, the IC50 is the point on the concentration scale where inhibition reaches its midpoint.

As for `COc1ccccc1N1CCN(CCCNC(=O)NN(Cc2ccc(F)cc2)c2ccccc2)CC1`, the Ki was 860 nM in assay [1], 34 nM in assay [2], 17000 nM in assay [3] and 140 nM on D(2) dopamine receptor. The IC50 on D(4) dopamine receptor worked out at 620 nM. For the same molecule, the Ratio Ki in the assay listed under Homo sapiens was 2.9.

Values taken from ChEMBL document CHEMBL4321823, “Benzyl Phenylsemicarbazides: A Chemistry-Driven Approach Leading to G Protein-Biased Dopamine D4 Receptor Agonists with High Subtype Selectivity” (J Med Chem, 2019).
